Assay results as given in ChEMBL document CHEMBL4706740, “Structure-Activity Study of Nitazoxanide Derivatives as Novel STAT3 Pathway Inhibitors” (ACS Med Chem Lett, 2021).
Values belong to the compound of their own block, whether it stands above or below them.

Columns and labels:
[1] = Cytotoxicity against human HeLa cells assessed as inhibition of cell viability at 10 uM measured after 48 hrs by MTT assay; assay type: cell-based; details: read-out: INH
[2] = biological target: Signal transducer and activator of transcription 3 (Homo sapiens) (UniProt P40763); assay: Inhibition of IL-6 induced STAT3 transcriptional activity in human HEK-Blue IL-6 cells assessed as secreted embryonic alkaline phosphatase reporter gene expression at 10 uM by microplate reader; assay type: cell-based
Sequence of Signal transducer and activator of transcription 3 (Homo sapiens) (P40763 whole entry): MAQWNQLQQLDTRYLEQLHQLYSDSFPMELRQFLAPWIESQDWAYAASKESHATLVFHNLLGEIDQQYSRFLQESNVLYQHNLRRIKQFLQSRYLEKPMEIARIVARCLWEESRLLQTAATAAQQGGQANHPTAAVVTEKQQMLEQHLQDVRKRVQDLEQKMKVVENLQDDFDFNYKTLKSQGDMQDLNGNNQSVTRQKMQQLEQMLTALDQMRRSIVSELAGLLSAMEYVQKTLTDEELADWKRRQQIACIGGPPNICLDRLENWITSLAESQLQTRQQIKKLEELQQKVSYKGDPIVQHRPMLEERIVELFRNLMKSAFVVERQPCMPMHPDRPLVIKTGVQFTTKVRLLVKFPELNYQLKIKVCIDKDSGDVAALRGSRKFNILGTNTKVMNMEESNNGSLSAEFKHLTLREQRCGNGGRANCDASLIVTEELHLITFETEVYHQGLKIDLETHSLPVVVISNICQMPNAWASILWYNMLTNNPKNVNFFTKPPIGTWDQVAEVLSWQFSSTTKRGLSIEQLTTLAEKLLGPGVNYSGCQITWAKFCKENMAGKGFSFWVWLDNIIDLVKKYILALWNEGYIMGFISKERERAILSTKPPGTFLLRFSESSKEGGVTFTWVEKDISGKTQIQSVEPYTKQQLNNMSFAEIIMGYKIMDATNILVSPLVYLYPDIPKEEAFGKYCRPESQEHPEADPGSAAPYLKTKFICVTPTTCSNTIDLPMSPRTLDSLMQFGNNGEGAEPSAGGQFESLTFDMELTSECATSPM
Summary of the method: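 Single-concentration screen in HEK-Blue IL-6 cells: % inhibition of the SEAP reporter read-out of STAT3 pathway activity, with viability checked by MTT in parallel. Values are averages of three independent experiments.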

[3] = Elimination Half life in Sprague-Dawley rat at 5 mg/kg, iv; assay type: ADME, organism-based; details: in vivo, read-out: beta t1/2 (converted)
Summary of the method: (§1)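 Rats, n = 3 per group, received a single dose either intragastrically (25 mg/kg) or intravenously (5 mg/kg). Plasma concentration–time curves were used to derive t1/2α, t1/2β, Vd/F, CL/F, AUC0–∞, Tmax and Cmax. Absolute oral bioavailability was calculated from the ig and iv data.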

[4] = Absolute bioavailability in Sprague-Dawley rat at 25 mg/kg, IG; assay type: ADME, organism-based; details: in vivo, po; summary of the method: as §1
[5] = Apparent volume of distribution in Sprague-Dawley rat at 25 mg/kg, IG; assay type: ADME, organism-based; details: in vivo, po
[6] = AUC (0 to infinity) in Sprague-Dawley rat at 25 mg/kg, IG; assay type: ADME, organism-based; design: route […], time infinity, dose 25 mg/kg; details: in vivo, po; summary of the method: as §1
[7] = Apparent oral clearance in Sprague-Dawley rat at 25 mg/kg, IG; assay type: ADME, organism-based; details: in vivo, read-out: CL/F (converted); summary of the method: as §1
[8] = Elimination Half life in Sprague-Dawley rat at 25 mg/kg, IG; assay type: ADME, organism-based; details: in vivo, po, read-out: beta t1/2 (converted); summary of the method: as §1
[9] = AUC (0 to infinity) in Sprague-Dawley rat at 5 mg/kg, iv; assay type: ADME, organism-based; design: route intravenous, time infinity, dose 5 mg/kg; details: in vivo; summary of the method: as §1
[10] = Cmax in Sprague-Dawley rat at 5 mg/kg, iv; assay type: ADME, organism-based; design: route intravenous, dose 5 mg/kg; details: in vivo; summary of the method: as §1
[11] = Tmax in Sprague-Dawley rat at 25 mg/kg, IG; assay type: ADME, organism-based; details: in vivo, po
[12] = Apparent volume of distribution in Sprague-Dawley rat at 5 mg/kg, iv; assay type: ADME, organism-based; details: in vivo; summary of the method: as §1
[13] = Cmax in Sprague-Dawley rat at 25 mg/kg, IG; assay type: ADME, organism-based; design: route […], dose 25 mg/kg; details: in vivo, po; summary of the method: as §1
[14] = Half life in Sprague-Dawley rat at 5 mg/kg, iv; assay type: ADME, organism-based; details: in vivo; summary of the method: as §1
[15] = Half life in Sprague-Dawley rat at 25 mg/kg, IG; assay type: ADME, organism-based; details: in vivo, po; summary of the method: as §1
[16] = Cytotoxicity against human HEK 293T cells assessed as cell growth inhibition at 50 uM measured after 48 hrs by MTT assay; assay type: cell-based
[17] = tested on: HeLa; assay: Cytotoxicity against human HeLa cells assessed as inhibition of cell viability measured after 48 hrs by MTT assay; assay type: functional, cell-based
Summary of the method: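 Growth was read by MTT assay and IC50 taken from dose–response curves. Values are averages of three independent experiments.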

[18] = Cytotoxicity against human HEK 293T cells assessed as cell growth inhibition at 10 uM measured after 48 hrs by MTT assay; assay type: cell-based

SMILES: O=C(Nc1ncc([N+](=O)[O-])s1)c1ccccc1Br
- cytotoxicity at 48 h, 10 µM [1]: -10.1%
- inhibition [2]: 25.1%

SMILES: O=C(Nc1ncc([N+](=O)[O-])s1)c1ccc(N2CCOCC2)cc1
- cytotoxicity at 48 h, 10 µM [1]: 50.6%
- inhibition [2]: 9%

SMILES: C#CCN(C(=O)c1ccc(C(F)(F)F)cc1)c1ncc([N+](=O)[O-])s1
- inhibition [2]: 9.1%

SMILES: CN1CCN(c2ccc(C(=O)Nc3ncc([N+](=O)[O-])s3)cc2)CC1
- inhibition [2]: -3.3%

SMILES: Cc1ccccc1C(=O)Nc1ncc([N+](=O)[O-])s1
- inhibition [2]: 36.4%

SMILES: O=C(Nc1ncc([N+](=O)[O-])s1)c1ccc(O)c(O)c1
- inhibition [2]: 26.7%

SMILES: O=C(Nc1ncc([N+](=O)[O-])s1)c1ccc(O)cc1O
- inhibition [2]: 15.5%

SMILES: O=C(Nc1ncc([N+](=O)[O-])s1)c1ccc(S(=O)(=O)Nc2ccccc2)cc1
- inhibition [2]: 9%

SMILES: O=C(Nc1ncc([N+](=O)[O-])s1)c1cccc(O)c1
- inhibition [2]: 28.5%

SMILES: O=C(Nc1ncc([N+](=O)[O-])s1)c1ccccc1Cl
- inhibition [2]: 23%

SMILES: O=C(Nc1ncc([N+](=O)[O-])s1)c1ccccc1F
- inhibition [2]: 22.1%

SMILES: O=C(Nc1ncc([N+](=O)[O-])s1)c1ccccc1[N+](=O)[O-]
- inhibition [2]: 19%

SMILES: O=C(Nc1ncc([N+](=O)[O-])s1)c1ccccc1O [TIZOXANIDE]
- cytotoxicity at 48 h, 10 µM [1]: 12.7%
- inhibition at 48 h, 50 µM [16]: 21.6%
- IC50 [17]: 29.8 µM
- inhibition at 48 h, 10 µM [18]: -5.7%

SMILES: C[C@H](NC(=O)/C(C#N)=C/c1cccc(Br)n1)c1ccccc1 [WP 1066]
- inhibition at 48 h, 50 µM [16]: 97.2%
- IC50 [17]: 4.2 µM
- inhibition at 48 h, 10 µM [18]: 79.9%

More lines, now with the values ahead:

- half-life [3]: 2.3 h
- bioavailability [4]: 87.4%
- Vd/F [5]: 0.5 L/kg
- AUC(0-inf) [6]: 391 µg·h/mL
- CL/F [7]: 0.833 mL/min/kg
- half-life [8]: 11.1 h
- AUC(0-inf) [9]: 89.4 µg·h/mL
- Cmax [10]: 28100 ng/mL
- Tmax [11]: 4 h
- Vd/F [12]: 0.5 L/kg
- Cmax [13]: 20700 ng/mL
- half-life [14]: 3.6 min
- half-life [15]: 1.9 h
SMILES: O=C(Nc1ncc([N+](=O)[O-])s1)c1ccc(C(F)(F)F)cc1

- inhibition [2]: 43.7%
SMILES: CC(C)(C)c1ccc(C(=O)Nc2ncc([N+](=O)[O-])s2)cc1

- inhibition [2]: 14.9%
SMILES: COc1ccc(C(=O)Nc2ncc([N+](=O)[O-])s2)cc1

- inhibition [2]: 5.3%
SMILES: CS(=O)(=O)c1ccc(C(=O)Nc2ncc([N+](=O)[O-])s2)cc1

- inhibition [2]: -9.7%
SMILES: NS(=O)(=O)c1ccc(C(=O)Nc2ncc([N+](=O)[O-])s2)cc1

- inhibition [2]: 20.9%
SMILES: O=C(Nc1ncc([N+](=O)[O-])s1)c1ccc(O)cc1

- inhibition [2]: 35.5%
SMILES: O=C(Nc1ncc([N+](=O)[O-])s1)c1ccccc1
